Experimental data from ChEMBL document CHEMBL2375227, “Novel small molecules as apoptosis inducers: synthesis, preliminary structure-activity relationships, and in vitro biological evaluation” (Bioorg Med Chem Lett, 2013).

Experiments:
[1] = Antiproliferative activity against human A875 cells after 48 hrs by MTT assay; type: functional, cell-based; conditions: A875, 48 h
Outline: (§1)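 Cells seeded at 3 × 10^3/well and grown 24 h, then exposed to compounds for 48 h. MTT (5 mg/ml stock) added for 2 h at 37 °C, supernatant removed, formazan dissolved in DMSO 15-20 min. Absorbance read at 570 nm. IC50 per cell line, mean of three determinations.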

[2] = tested on: HeLa; test: Antiproliferative activity against human HeLa cells after 48 hrs by MTT assay; type: functional, cell-based; outline: as §1
[3] = Antiproliferative activity against human H460 cells after 48 hrs by MTT assay; type: functional, cell-based; conditions: NCI-H460, 48 h; outline: as §1
[4] = tested on: SMMC-7721; test: Antiproliferative activity against human SMMC7721 cells after 48 hrs by MTT assay; type: functional, cell-based; conditions: SMMC-7721, 48 h; outline: as §1
[5] = Induction of apoptosis in human A875 cells at 0.38 uM after 48 hrs by propidium iodide staining-based flow cytometric analysis (reference value: 1.56%); type: functional
[6] = Cell cycle arrest in human A875 cells assessed as accumulation at S phase at 0.75 uM after 48 hrs by propidium iodide staining-based flow cytometric analysis (reference value: 11.46%); type: functional
[7] = tested on: HepG2; test: Antiproliferative activity against human HepG2 cells after 48 hrs by MTT assay; type: functional, cell-based; conditions: HepG2, 48 h; outline: as §1
[8] = Cell cycle arrest in human A875 cells assessed as accumulation at S phase at 0.38 uM after 48 hrs by propidium iodide staining-based flow cytometric analysis (reference value: 11.46%); type: functional
[9] = Cell cycle arrest in human A875 cells assessed as accumulation at G2/M phase at 0.75 uM after 48 hrs by propidium iodide staining-based flow cytometric analysis (reference value: 10.36%); type: functional
[10] = Induction of apoptosis in human A875 cells at 0.75 uM after 24 hrs by propidium iodide staining-based flow cytometric analysis (reference value: 1.14%); type: functional
[11] = tested on: A875; test: Induction of apoptosis in human A875 cells after 48 hrs by propidium iodide staining-based flow cytometric analysis; type: functional, cell-based
[12] = tested on: A875; test: Induction of apoptosis in human A875 cells assessed as appearance of condensed nuclei after 36 hrs by Hoechst 33342 staining-based fluorescence microscopic analysis; type: functional, cell-based
Outline: (§2)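 A875 cells (1 × 10^5/well) cultured 24 h, then treated for 36 h at 0.38, 0.75 or 1.5 µM. After PBS rinse and fixation in 75% ethanol, morphology checked by inverted bright-field microscope. Nuclei then stained with Hoechst 33342 (2 µg/mL in PBS) and examined by fluorescence microscopy for condensed, fragmented nuclei.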

[13] = Cell cycle arrest in human A875 cells assessed as accumulation at S phase at 1.5 uM after 48 hrs by propidium iodide staining-based flow cytometric analysis (reference value: 11.46%); type: functional
[14] = tested on: A875; test: Induction of apoptosis in human A875 cells assessed as cell shrinkage and rounding up after 36 hrs by Hoechst 33342 staining-based fluorescence microscopic analysis; type: functional; outline: as §2
[15] = Induction of apoptosis in human A875 cells at 1.5 uM after 48 hrs by propidium iodide staining-based flow cytometric analysis (reference value: 1.56%); type: functional
[16] = tested on: A549; test: Antiproliferative activity against human A549 cells after 48 hrs by MTT assay; type: functional, cell-based; conditions: A549, 48 h; outline: as §1
[17] = Induction of apoptosis in human A875 cells at 1.5 uM after 24 hrs by propidium iodide staining-based flow cytometric analysis (reference value: 1.14%); type: functional
[18] = tested on: Bel-7402; test: Antiproliferative activity against human Bel7402 cells after 48 hrs by MTT assay; type: functional, cell-based; conditions: Bel-7402, 48 h; outline: as §1
[19] = tested on: HT-29; test: Antiproliferative activity against human HT-29 cells after 48 hrs by MTT assay; type: functional, cell-based; conditions: HT-29, 48 h; outline: as §1
[20] = Cell cycle arrest in human A875 cells assessed as accumulation at G0/G1 phase at 0.38 uM after 48 hrs by propidium iodide staining-based flow cytometric analysis (reference value: 78.18%); type: functional
[21] = Cell cycle arrest in human A875 cells assessed as accumulation at G0/G1 phase at 1.5 uM after 48 hrs by propidium iodide staining-based flow cytometric analysis (reference value: 78.18%); type: functional
[22] = Induction of apoptosis in human A875 cells at 0.75 uM after 48 hrs by propidium iodide staining-based flow cytometric analysis (reference value: 1.56%); type: functional
[23] = Induction of apoptosis in human A875 cells at 0.38 uM after 24 hrs by propidium iodide staining-based flow cytometric analysis (reference value: 1.14%); type: functional
[24] = tested on: HCT-116; test: Antiproliferative activity against human HCT116 cells after 48 hrs by MTT assay; type: functional, cell-based; conditions: HCT-116, 48 h; outline: as §1
[25] = tested on: BXPC-3; test: Antiproliferative activity against human BxPC3 cells after 48 hrs by MTT assay; type: functional, cell-based; conditions: BXPC-3, 48 h; outline: as §1
[26] = Cell cycle arrest in human A875 cells assessed as accumulation at G0/G1 phase at 0.75 uM after 48 hrs by propidium iodide staining-based flow cytometric analysis (reference value: 78.18%); type: functional
[27] = Cell cycle arrest in human A875 cells assessed as accumulation at G2/M phase at 1.5 uM after 48 hrs by propidium iodide staining-based flow cytometric analysis (reference value: 10.36%); type: functional
[28] = Cell cycle arrest in human A875 cells assessed as accumulation at G2/M phase at 0.38 uM after 48 hrs by propidium iodide staining-based flow cytometric analysis (reference value: 10.36%); type: functional

O=C(CCl)Nc1ccc(SCC(=O)Nc2cc(Cl)ccn2)cc1
IC50 [1]: 0.85 µM | IC50 [2]: 2.8 µM | IC50 [3]: 5.6 µM

Cc1ccc(NC(=O)CSc2nnc(NC(=O)CCl)s2)nc1
IC50 [1]: 18.3 µM | IC50 [2]: 10.9 µM | IC50 [3]: 15.4 µM

CC(C)(C)C(=O)Nc1ccc(SCC(=O)Nc2cc(Cl)ccn2)cc1
IC50 [1]: > 80 µM | IC50 [2]: > 80 µM | IC50 [3]: 35.3 µM

O=C(CSc1nnc(NC(=O)CCl)s1)Nc1ccc(Br)cn1
IC50 [1]: 13.9 µM | IC50 [2]: 3.4 µM | IC50 [3]: 7.5 µM

COc1ccccc1C(=O)Nc1nnc(SCC(=O)Nc2ccc(Cl)cn2)s1
IC50 [1]: > 80 µM | IC50 [2]: > 80 µM | IC50 [3]: > 80 µM

C=CC(=O)Nc1ccc(SCC(=O)Nc2cc(Cl)ccn2)cc1
IC50 [1]: 14.7 µM | IC50 [2]: 25.2 µM | IC50 [3]: 19.7 µM

O=C(CCCl)Nc1ccc(SCC(=O)Nc2cc(Cl)ccn2)cc1
IC50 [1]: 12.3 µM | IC50 [2]: 21.7 µM | IC50 [3]: 10.9 µM

O=C(CSc1nnc(NC(=O)CCCCl)s1)Nc1ccc(Cl)cn1
IC50 [1]: > 80 µM | IC50 [2]: > 80 µM | IC50 [3]: 55.2 µM

O=C(CSc1nnc(NC(=O)c2c(Cl)cccc2Cl)s1)Nc1ccc(Br)cn1
IC50 [1]: 18.6 µM | IC50 [2]: 25.8 µM | IC50 [3]: 16.8 µM

O=C(CSc1nnc(NC(=O)C(Cl)Cl)s1)Nc1ccc(Br)cn1
IC50 [1]: 6.5 µM | IC50 [2]: 15.2 µM | IC50 [3]: 5.3 µM

C=CC(=O)Nc1ccc(SCC(=O)NCc2cccc(Cl)c2)cc1
IC50 [1]: 21.1 µM | IC50 [2]: > 80 µM | IC50 [3]: 74.5 µM

O=C(CSc1ccc(NC(=O)CCCl)cc1)NCc1ccc(Cl)cc1
IC50 [1]: 31.4 µM | IC50 [2]: > 80 µM | IC50 [3]: 60.8 µM

O=C(CCl)Nc1ccc(SCC(=O)Nc2ccccn2)cc1
IC50 [1]: 17.2 µM | IC50 [2]: 7.8 µM | IC50 [3]: 11.9 µM

O=C(CCCl)Nc1ccc(SCC(=O)Nc2ccc(Br)cn2)cc1
IC50 [1]: 24.3 µM | IC50 [2]: 15.6 µM | IC50 [3]: 1.6 µM

O=C(CSc1nnc(NC(=O)CCl)s1)Nc1ccc(Cl)cn1
IC50 [1]: 8.6 µM | IC50 [2]: 3.6 µM | IC50 [3]: 5.7 µM

O=C(CCl)Nc1ccc(SCC(=O)Nc2ccc(Cl)cn2)cc1
IC50 [1]: 0.098 µM | IC50 [4]: 0.35 µM | Activity [5]: 11.17% | Activity [6]: 31.2% | IC50 [7]: 3.6 µM | Activity [8]: 29.1% | Activity [9]: 21.8% | Activity [10]: 25.45% | Activity [11]: Dose-dependent effect | Activity [12]: Dose-dependent effect | Activity [13]: 39.6% | Activity [14]: Dose-dependent effect | Activity [15]: 61.59% | IC50 [16]: 0.59 µM | Activity [17]: 42.88% | IC50 [18]: 0.45 µM | IC50 [2]: 2.5 µM | IC50 [19]: 8.7 µM | Activity [20]: 60% | Activity [21]: 30.5% | Activity [22]: 41.59% | Activity [23]: 3.67% | IC50 [24]: 0.61 µM | IC50 [25]: 0.19 µM | Activity [26]: 48.9% | IC50 [3]: 0.42 µM | Activity [27]: 29.9% | Activity [28]: 10.8%

O=C(CSc1nnc(NC(=O)CCCl)s1)Nc1ccc(Br)cn1
IC50 [1]: 0.43 µM | IC50 [2]: 5.3 µM | IC50 [3]: 0.56 µM

COc1ccccc1C(=O)Nc1nnc(SCC(=O)Nc2ccc(C)cn2)s1
IC50 [1]: > 80 µM | IC50 [2]: > 80 µM | IC50 [3]: > 80 µM

O=C(CCCCl)Nc1ccc(SCC(=O)Nc2ccc(Cl)cn2)cc1
IC50 [1]: > 80 µM | IC50 [2]: > 80 µM | IC50 [3]: > 80 µM

O=C(CCl)Nc1ccc(SCC(=O)Nc2ccc(Br)cn2)cc1
IC50 [1]: 0.29 µM | IC50 [4]: 0.43 µM | IC50 [7]: 5.8 µM | IC50 [16]: 6.2 µM | IC50 [18]: 0.67 µM | IC50 [2]: 2.1 µM | IC50 [19]: 13.7 µM | IC50 [24]: 1.2 µM | IC50 [25]: 0.28 µM | IC50 [3]: 0.53 µM

C=CC(=O)Nc1ccc(SCC(=O)Nc2ccccn2)cc1
IC50 [1]: 23.4 µM | IC50 [2]: > 80 µM | IC50 [3]: 76.8 µM

COc1ccccc1C(=O)Nc1nnc(SCC(=O)Nc2c(C)ccnc2Cl)s1
IC50 [1]: > 80 µM | IC50 [2]: > 80 µM | IC50 [3]: > 80 µM

O=C(CSc1ccc(NC(=O)CCl)cc1)NCc1cccc(Cl)c1
IC50 [1]: 7.8 µM | IC50 [2]: > 80 µM | IC50 [3]: 33.4 µM

Cc1ccnc(Cl)c1NC(=O)CSc1nnc(NC(=O)CCl)s1
IC50 [1]: 34.7 µM | IC50 [2]: 70.5 µM | IC50 [3]: 59.6 µM

CC(C)(C)C(=O)Nc1ccc(SCC(=O)Nc2ccc(Cl)cn2)cc1
IC50 [1]: > 80 µM | IC50 [2]: > 80 µM | IC50 [3]: 67.2 µM

O=C(CSc1ccc(NC(=O)C(Cl)(Cl)Cl)cc1)Nc1ccc(Cl)cn1
IC50 [1]: > 80 µM | IC50 [2]: > 80 µM | IC50 [3]: > 80 µM

O=C(CSc1ccc(NC(=O)CCl)cc1)NCc1ccc(Cl)cc1
IC50 [1]: 8.9 µM | IC50 [2]: > 80 µM | IC50 [3]: 23.1 µM

O=C(CSc1ccc(NC(=O)C(Cl)Cl)cc1)Nc1ccc(Br)cn1
IC50 [1]: 56.8 µM | IC50 [2]: > 80 µM | IC50 [3]: 47.8 µM

COc1ccccc1C(=O)Nc1nnc(SCC(=O)Nc2ccc(Br)cn2)s1
IC50 [1]: > 80 µM | IC50 [2]: > 80 µM | IC50 [3]: > 80 µM

O=C(CCCl)Nc1ccc(SCC(=O)Nc2ccccn2)cc1
IC50 [1]: 29.5 µM | IC50 [2]: 70.4 µM | IC50 [3]: 65.4 µM
